According to ChEMBL document CHEMBL1137378, “Antibacterial agent discovery using thymidylate synthase biolibrary screening” (J Med Chem, 2006):
pKi: −log10 of the molar value. ≈ marks a conversion by molar mass, not a printed value.

Key:
Enterococcus faecalis = test: Antibacterial activity against Enterococcus faecalis ATCCC29212; type: functional
In short: (§1)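 Wild-type strain panel (18 Gram-positive and Gram-negative strains). Bacteria grown in Mueller-Hinton broth at 37 °C for 24 h. Exponentially growing cultures diluted in sterile liquid medium to a final inoculum of about 1 × 10⁴ CFU/mL, then exposed to increasing compound concentrations. MIC taken as the lowest concentration with no evident bacterial growth.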

[1] = Specificity Index, Ki for human thymidylate synthase/Ki for Escherichia coli thymidylate synthase
Listeria monocytogenes [2] = test: Antibacterial activity against Listeria monocytogenes 3; type: functional; in short: as §1
Thymidylate synthase [3] = molecular target: Thymidylate synthase (Homo sapiens, UniProt P04818); test: Inhibition of human thymidylate synthase
Sequence of Thymidylate synthase (Homo sapiens, UniProt P04818) (P04818 whole entry): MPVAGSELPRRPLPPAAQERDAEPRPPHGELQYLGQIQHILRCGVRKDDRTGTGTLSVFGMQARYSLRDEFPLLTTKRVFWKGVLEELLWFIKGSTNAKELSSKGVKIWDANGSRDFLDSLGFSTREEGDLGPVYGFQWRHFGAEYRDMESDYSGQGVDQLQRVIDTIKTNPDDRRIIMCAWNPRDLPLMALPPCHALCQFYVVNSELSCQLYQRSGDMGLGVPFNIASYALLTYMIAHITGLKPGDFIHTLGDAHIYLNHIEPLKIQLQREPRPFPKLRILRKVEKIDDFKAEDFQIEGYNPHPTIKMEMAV

Streptococcus = test: Antibacterial activity against Streptococcus 42; type: functional; in short: as §1
Thymidylate synthase [4] = molecular target: T1, Thymidylate synthase (Cryptococcus neoformans var. neoformans B-3501A, UniProt P0CS13); test: Inhibition of Cryptococcus neoformans thymidylate synthase
T1 sequence (P0CS13 whole entry): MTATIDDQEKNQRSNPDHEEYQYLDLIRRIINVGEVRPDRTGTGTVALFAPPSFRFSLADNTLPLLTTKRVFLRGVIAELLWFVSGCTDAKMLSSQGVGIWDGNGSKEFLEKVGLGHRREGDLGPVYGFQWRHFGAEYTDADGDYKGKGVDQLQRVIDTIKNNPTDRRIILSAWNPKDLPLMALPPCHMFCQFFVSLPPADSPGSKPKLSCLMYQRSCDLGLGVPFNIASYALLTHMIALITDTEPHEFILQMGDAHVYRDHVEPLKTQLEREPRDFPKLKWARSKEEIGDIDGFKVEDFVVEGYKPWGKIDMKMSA

Staphylococcus aureus [5] = test: Antibacterial activity against Staphylococcus aureus 341; type: functional; in short: as §1
Escherichia coli [6] = test: Antibacterial activity against Escherichia coli 292; type: functional; in short: as §1
Staphylococcus aureus [7] = test: Antibacterial activity against Staphylococcus aureus ATCC 29213; type: functional; in short: as §1
Listeria monocytogenes [8] = test: Antibacterial activity against Listeria monocytogenes ATCC 4428; type: functional; in short: as §1
Thymidylate synthase [9] = molecular target: T2, Thymidylate synthase (Lactobacillus casei, UniProt P00469); test: Inhibition of Lactobacillus casei thymidylate synthase; design: species or system Lacticaseibacillus casei
T2 sequence (P00469 whole entry): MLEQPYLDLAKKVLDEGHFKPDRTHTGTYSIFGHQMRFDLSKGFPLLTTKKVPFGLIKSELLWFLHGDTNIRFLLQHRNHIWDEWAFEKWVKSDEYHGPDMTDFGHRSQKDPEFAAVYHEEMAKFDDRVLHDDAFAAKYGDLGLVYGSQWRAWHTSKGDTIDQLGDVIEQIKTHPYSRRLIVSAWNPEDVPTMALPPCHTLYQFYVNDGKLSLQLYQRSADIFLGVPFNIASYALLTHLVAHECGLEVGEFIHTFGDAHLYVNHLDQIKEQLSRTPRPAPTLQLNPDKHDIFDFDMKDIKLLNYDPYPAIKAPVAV

[10] = test system: Staphylococcus saprophyticus; test: Antibacterial activity against Staphylococcus saprophyticus ATCC 15305; type: functional; in short: as §1
Listeria monocytogenes [11] = test: Antibacterial activity against Listeria monocytogenes 5; type: functional; in short: as §1
[12] = Specificity Index, Ki for human thymidylate synthase/Ki for Cryptococcus neoformans thymidylate synthase
In short: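 Specificity index is Ki of hTS divided by Ki of the pathogen TS (LcTS, EcTS or CnTS). Each enzyme was purified to >95% and assayed spectrophotometrically at 340 nm, 20 °C. Buffer was TES 50 mM pH 7.4 with MgCl2, formaldehyde, EDTA and 2-mercaptoethanol, plus dUMP 100 µM, mTHF 140 µM and enzyme 0.07 µM.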

[13] = test system: Staphylococcus haemolyticus; test: Antibacterial activity against Staphylococcus haemolyticus ATCC 2997; type: functional; in short: as §1
Staphylococcus aureus [14] = test: Antibacterial activity against Staphylococcus aureus 343; type: functional; in short: as §1
Listeria monocytogenes [15] = test: Antibacterial activity against Listeria monocytogenes 4; type: functional; in short: as §1
[16] = Specificity Index, Ki for human thymidylate synthase/Ki for Lactobacillus casei thymidylate synthase
Escherichia coli [17] = test: Antibacterial activity against Escherichia coli 256; type: functional; in short: as §1
Listeria monocytogenes [18] = test: Antibacterial activity against Listeria monocytogenes 6; type: functional; in short: as §1
Listeria monocytogenes [19] = test: Antibacterial activity against Listeria monocytogenes 7; type: functional; in short: as §1
Homo sapiens = species: Homo sapiens; test: Selectivity Index, Ki for human dihydrofolate reductase/Ki for human thymidylate synthase
Staphylococcus aureus [20] = test: Antibacterial activity against Staphylococcus aureus K28; type: functional; in short: as §1
Citrobacter = test: Antibacterial activity against Citrobacter 224; type: functional; in short: as §1
Listeria monocytogenes [21] = test: Antibacterial activity against Listeria monocytogenes 8; type: functional; in short: as §1
Thymidylate synthase [22] = molecular target: Thymidylate synthase (Escherichia coli, UniProt C3SWJ7); test: Inhibition of Escherichia coli thymidylate synthase
Sequence of Thymidylate synthase (Escherichia coli, UniProt C3SWJ7) (C3SWJ7 whole entry): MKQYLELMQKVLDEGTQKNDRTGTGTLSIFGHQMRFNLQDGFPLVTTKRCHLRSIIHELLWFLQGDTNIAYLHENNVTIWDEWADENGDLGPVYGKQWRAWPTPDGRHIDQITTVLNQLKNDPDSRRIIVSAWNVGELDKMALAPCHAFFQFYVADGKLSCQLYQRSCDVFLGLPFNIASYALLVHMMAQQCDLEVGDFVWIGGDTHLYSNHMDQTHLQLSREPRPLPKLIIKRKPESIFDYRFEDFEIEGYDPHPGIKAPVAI

Dihydrofolate reductase = molecular target: T3, Dihydrofolate reductase (Homo sapiens, UniProt P00374); test: Inhibition of human dihydrofolate reductase
T3 sequence (P00374 whole entry): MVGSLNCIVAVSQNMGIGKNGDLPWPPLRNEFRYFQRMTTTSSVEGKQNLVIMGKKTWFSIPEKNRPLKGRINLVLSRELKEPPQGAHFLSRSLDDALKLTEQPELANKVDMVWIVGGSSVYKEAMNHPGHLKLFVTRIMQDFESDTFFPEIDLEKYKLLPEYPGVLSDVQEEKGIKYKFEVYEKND
In short: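 Purified human DHFR assayed spectrophotometrically at 25 °C by the fall in A340 on DHF reduction. Ki from steady-state kinetics.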

SMILES	MIC (Enterococcus faecalis) [µg/mL]	Ratio Ki [1]	MIC (Listeria monocytogenes [2]) [µg/mL]	pKi (Thymidylate synthase [3])	MIC (Streptococcus) [µg/mL]	pKi (Thymidylate synthase [4])	MIC (Staphylococcus aureus [5]) [µg/mL]	MIC (Escherichia coli [6]) [µg/mL]	MIC (Staphylococcus aureus [7]) [µg/mL]	MIC (Listeria monocytogenes [8]) [µg/mL]	pKi (Thymidylate synthase [9])	MIC [10] [µg/mL]	MIC (Listeria monocytogenes [11]) [µg/mL]	Ratio Ki [12]	MIC [13] [µg/mL]	MIC (Staphylococcus aureus [14]) [µg/mL]	Ratio Ki [16]	Selectivity index (Homo sapiens)	pKi (Thymidylate synthase [22])	pKi (Dihydrofolate reductase)	further results
O=C1OC(c2ccc(O)cc2)(c2ccc(O)c(Br)c2)c2cccc3cccc1c23 (centres undefined)	25 (≈ 55.9 µM)	> 330	10 (≈ 22.4 µM)	< 3.88	10 (≈ 22.4 µM)	5.28	25 (≈ 55.9 µM)	> 50	10 (≈ 22.4 µM)	10 (≈ 22.4 µM)	6.00	10 (≈ 22.4 µM)	10 (≈ 22.4 µM)	> 25	10 (≈ 22.4 µM)	10 (≈ 22.4 µM)	> 132	< 0.02	6.40	5.47	MIC (Listeria monocytogenes [15]): 10 µg/mL (≈ 22.4 µM); MIC (Escherichia coli [17]): > 50 µg/mL; MIC (Listeria monocytogenes [18]): 10 µg/mL (≈ 22.4 µM); MIC (Listeria monocytogenes [19]): 10 µg/mL (≈ 22.4 µM); MIC (Staphylococcus aureus [20]): 25 µg/mL (≈ 55.9 µM); MIC (Citrobacter): > 50 µg/mL; MIC (Listeria monocytogenes [21]): 25 µg/mL (≈ 55.9 µM)
O=C(O)c1cn(C2CC2)c2cc(N3CCNCC3)c(F)cc2c1=O [CIPROFLOXACIN]	12.5 (≈ 37.7 µM)	–	2.5 (≈ 7.54 µM)	–	> 5	–	1.2 (≈ 3.62 µM)	> 25	0.5 (≈ 1.51 µM)	2.5 (≈ 7.54 µM)	–	1 (≈ 3.02 µM)	2.5 (≈ 7.54 µM)	–	2.5 (≈ 7.54 µM)	0.5 (≈ 1.51 µM)	–	–	–	–	MIC (Listeria monocytogenes [15]): 1 µg/mL (≈ 3.02 µM); MIC (Escherichia coli [17]): > 25 µg/mL; MIC (Listeria monocytogenes [18]): 2.5 µg/mL (≈ 7.54 µM); MIC (Listeria monocytogenes [19]): 1 µg/mL (≈ 3.02 µM); MIC (Staphylococcus aureus [20]): 0.5 µg/mL (≈ 1.51 µM); MIC (Citrobacter): > 25 µg/mL; MIC (Listeria monocytogenes [21]): 1 µg/mL (≈ 3.02 µM)
O=C1OC(c2ccc(O)c(I)c2)(c2ccc(O)c(I)c2)c2cccc3cccc1c23	–	–	–	< 3.88	–	4.80	–	–	–	–	4.51	–	–	> 8	–	–	> 4	< 1	–	4.03	–
O=C1OC(c2ccc(O)cc2)(c2ccc(O)cc2)c2c1ccc1ccccc21	–	> 30	–	< 3.88	–	6.40	–	–	–	–	–	–	–	> 330	–	–	> 12	< 1	5.36	–	–
O=C1OC(c2ccc(O)c(F)c2)(c2ccc(O)c(F)c2)c2ccc(Cl)c3cccc1c23	25 (≈ 57 µM)	> 223	10 (≈ 22.8 µM)	–	10 (≈ 22.8 µM)	5.19	10 (≈ 22.8 µM)	> 50	10 (≈ 22.8 µM)	10 (≈ 22.8 µM)	–	10 (≈ 22.8 µM)	10 (≈ 22.8 µM)	> 38	10 (≈ 22.8 µM)	10 (≈ 22.8 µM)	> 136	< 0.05	5.96	4.92	MIC (Listeria monocytogenes [15]): 10 µg/mL (≈ 22.8 µM); MIC (Escherichia coli [17]): > 50 µg/mL; MIC (Listeria monocytogenes [18]): 10 µg/mL (≈ 22.8 µM); MIC (Listeria monocytogenes [19]): 10 µg/mL (≈ 22.8 µM); MIC (Staphylococcus aureus [20]): 10 µg/mL (≈ 22.8 µM); MIC (Citrobacter): > 50 µg/mL; MIC (Listeria monocytogenes [21]): 25 µg/mL (≈ 57 µM)
O=C1OC(c2ccc(O)c(Br)c2)(c2ccc(O)c(Br)c2)c2c1ccc1ccccc21	–	> 147	–	–	–	5.57	–	–	–	–	–	–	–	> 49	–	–	> 20	< 0.2	6.05	4.48	–
O=C1OC(c2ccc(O)c(Cl)c2)(c2ccc(O)c(Cl)c2)c2ccc3ccccc3c21	–	–	–	–	–	5.09	–	–	–	–	–	–	–	–	–	–	–	–	–	–	–
O=C1OC(c2ccc(O)c(I)c2)(c2ccc(O)c(I)c2)c2c1ccc1ccccc21	–	> 163	–	< 3.61	–	5.35	–	–	–	–	5.70	–	–	> 54	–	–	> 123	< 0.01	5.82	5.41	–
O=C1OC(c2ccc(O)c(F)c2)(c2ccc(O)c(F)c2)c2cccc3cccc1c23	–	–	–	–	–	–	–	–	–	–	–	–	–	–	–	–	–	–	–	4.38	–
O=C1OC(c2ccc(O)cc2)(c2ccc(O)cc2)c2ccc3ccccc3c21	–	–	–	–	–	6.22	–	–	–	–	–	–	–	–	–	–	–	–	–	4.46	–
Cc1cc(O)c(C(C)C)cc1C1(c2cc(C(C)C)c(O)cc2C)OC(=O)c2ccc3ccccc3c21	–	–	–	–	–	–	–	–	–	–	–	–	–	–	–	–	–	–	–	4.89	–
O=C1OC(c2cc(Cl)c(O)c(Cl)c2)(c2cc(Cl)c(O)c(Cl)c2)c2cccc3cccc1c23	–	1	–	5.24	–	5.48	–	–	–	–	5.70	–	–	2	–	–	3	5	5.28	4.55	–
O=C1OC(c2ccc(O)c(F)c2)(c2ccc(O)c(F)c2)c2ccc3ccccc3c21	25 (≈ 61.8 µM)	–	25 (≈ 61.8 µM)	–	25 (≈ 61.8 µM)	5.46	25 (≈ 61.8 µM)	> 50	25 (≈ 61.8 µM)	25 (≈ 61.8 µM)	–	25 (≈ 61.8 µM)	25 (≈ 61.8 µM)	–	25 (≈ 61.8 µM)	25 (≈ 61.8 µM)	–	–	–	3.96	MIC (Listeria monocytogenes [15]): 25 µg/mL (≈ 61.8 µM); MIC (Escherichia coli [17]): > 50 µg/mL; MIC (Listeria monocytogenes [18]): 25 µg/mL (≈ 61.8 µM); MIC (Listeria monocytogenes [19]): 25 µg/mL (≈ 61.8 µM); MIC (Staphylococcus aureus [20]): 25 µg/mL (≈ 61.8 µM); MIC (Citrobacter): > 50 µg/mL; MIC (Listeria monocytogenes [21]): 25 µg/mL (≈ 61.8 µM)
